ChEMBL document CHEMBL2202989, “New adamantane phenylalkylamines with σ-receptor binding affinity and anticancer activity, associated with putative antagonism of neuropathic pain” (J Med Chem, 2012)

Columns and labels:
HCT-15 = experiment: Growth inhibition of human HCT15 cells after 48 hrs by SRB assay; assay type: functional; conditions: HCT-15, 48 h; for CC50: read-out: LC50 (the source's name)
In short: (§1)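 Cells grown in RPMI 1640 with 5% heat-inactivated FCS, 2 mM L-glutamine and antibiotics, 37 °C, 5% CO2. Seeded at 3500–30000 cells/well and left 24 h before dosing. DMSO solutions added at 10-fold dilutions from 100 to 0.01 μM for 48 h. Cells TCA-fixed and SRB-stained, absorbance read at 540 nm; GI50 derived against the time-zero plate.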

MIA PaCa-2 = experiment: Growth inhibition of human MIAPaCa2 cells after 48 hrs by SRB assay; assay type: functional; conditions: MIA PaCa-2, 48 h; for CC50: read-out: LC50 (the source's name); in short: as §1
IGROV-1 = experiment: Growth inhibition of human IGROV1 cells after 48 hrs by SRB assay; assay type: functional; conditions: IGROV-1, 48 h; for CC50: read-out: LC50 (the source's name); in short: as §1
SK-HEP1 = experiment: Growth inhibition of human SKHEP1 cells after 48 hrs by SRB assay; assay type: functional; conditions: SK-HEP1, 48 h; for CC50: read-out: LC50 (the source's name); in short: as §1
NHDF = experiment: (§2) Growth inhibition of human NHDF cells after 48 hrs by SRB assay; assay type: cell-based; conditions: nhdf, 48 h; in short: as §1
[1] = as §2; assay type: cell-based; conditions: NHDF cells; in short: as §1
[2] = Growth inhibition of human MSC cells after 48 hrs by SRB assay; assay type: cell-based; in short: as §1
U-251 = experiment: Growth inhibition of human U251 cells after 48 hrs by SRB assay; assay type: functional; conditions: U-251, 48 h; for CC50: read-out: LC50 (the source's name); in short: as §1
MCF7 = experiment: Growth inhibition of human MCF7 cells after 48 hrs by SRB assay; assay type: functional; conditions: MCF7, 48 h; for CC50: read-out: LC50 (the source's name); in short: as §1
BXPC-3 = experiment: Growth inhibition of human BxPC3 cells after 48 hrs by SRB assay; assay type: functional; conditions: BXPC-3, 48 h; in short: as §1
PC-3 = experiment: Growth inhibition of human PC3 cells after 48 hrs by SRB assay; assay type: functional; conditions: PC-3, 48 h; for CC50: read-out: LC50 (the source's name); in short: as §1
HUVEC = experiment: (§3) Growth inhibition of human HUVEC cells after 48 hrs by SRB assay; assay type: cell-based; conditions: huvec, 48 h; in short: as §1
[3] = as §3; assay type: cell-based; conditions: HUVEC cells; in short: as §1
OVCAR-5 = experiment: Growth inhibition of human OVCAR5 cells after 48 hrs by SRB assay; assay type: functional; conditions: OVCAR-5, 48 h; for CC50: read-out: LC50 (the source's name); in short: as §1
DU-145 = experiment: Growth inhibition of human DU145 cells after 48 hrs by SRB assay; assay type: functional; conditions: DU-145, 48 h; for CC50: read-out: LC50 (the source's name); in short: as §1
HL-60(TB) = experiment: Growth inhibition of human HL-60(TB) cells after 48 hrs by SRB assay; assay type: functional; conditions: HL-60, 48 h; for CC50: read-out: LC50 (the source's name)
In short: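 Cells kept in RPMI 1640 with 5% FCS at 37 °C, 5% CO2, and seeded 24 h before dosing. Compound given from DMSO at 10-fold dilutions, 100 to 0.01 μM, for 48 h. Cells fixed with TCA, stained with SRB, absorbance read at 540 nm. GI50 taken from a time-zero plate.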

[4] = biological target: Sigma non-opioid intracellular receptor 1 (Homo sapiens, UniProt Q99720); experiment: Displacement of [3H]-(+)-pentazocine from sigma 1 receptor in human Jurkat cell membrane; assay type: cell membranes
Chain of Sigma non-opioid intracellular receptor 1 (Q99720 whole entry): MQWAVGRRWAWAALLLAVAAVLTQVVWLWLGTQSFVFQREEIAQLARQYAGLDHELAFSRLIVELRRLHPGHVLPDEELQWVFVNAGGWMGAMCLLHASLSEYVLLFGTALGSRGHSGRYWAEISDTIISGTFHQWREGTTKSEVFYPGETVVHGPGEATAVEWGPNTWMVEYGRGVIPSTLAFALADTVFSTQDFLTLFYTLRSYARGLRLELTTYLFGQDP
In short: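 Jurkat cell membranes incubated with 8 nM [3H](+)-pentazocine and a range of test concentrations for 2 h at 22 °C in Tris-HCl buffer, pH 7.4. Nonspecific binding defined with 10 μM haloperidol. Run in triplicate.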

[5] = Displacement of [3H]1,3-di-otolylguanidine from sigma 2 receptor in rat cerebral cortex membranes; assay type: cell membranes, Membrane
In short: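 Rat cerebral cortex membranes incubated with 5 nM [3H]DTG plus 300 nM (+)-pentazocine to mask σ1 sites, together with a range of test concentrations, 2 h at 22 °C in Tris-HCl, pH 7.4. Nonspecific binding defined with 10 μM haloperidol.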

HCT-116 = experiment: Growth inhibition of human HCT116 cells after 48 hrs by SRB assay; assay type: functional; conditions: HCT-116, 48 h; in short: as §1

Structure (SMILES)	GI50 (HCT-15) [µM]	TGI (HCT-15) [µM]	CC50 (HCT-15) [µM]	GI50 (SK-HEP1) [µM]	TGI (SK-HEP1) [µM]	CC50 (SK-HEP1) [µM]	LC50 (NHDF) [µM]	TGI (NHDF) [µM]	GI50 at 48 h [1] [µM]	TGI [2] [µM]	GI50 (U-251) [µM]	TGI (U-251) [µM]	CC50 (U-251) [µM]	GI50 (MCF7) [µM]	TGI (MCF7) [µM]	CC50 (MCF7) [µM]	GI50 (BXPC-3) [µM]	LC50 (BXPC-3) [µM]	TGI (BXPC-3) [µM]	GI50 (PC-3) [µM]	also measured
c1ccc(C(c2ccc(CCN3CCCCC3)cc2)C23CC4CC(CC(C4)C2)C3)cc1 (stereo not given)	9.12	43.7	0.082	8.61	58.2	0.1	99.34	59	18.6	18.3	24.8	55.8	0.0867	6.93	42.4	0.0985	64.7	0.1	100	11.6	GI50 (MIA PaCa-2): 35.5 µM; TGI (MIA PaCa-2): 63.3 µM; CC50 (MIA PaCa-2): 0.0911 µM; GI50 (IGROV-1): 17.7 µM; TGI (IGROV-1): 43.7 µM; CC50 (IGROV-1): 0.0687 µM; TGI (PC-3): 41.2 µM; CC50 (PC-3): 0.092 µM; LC50 (HUVEC): 100 µM; TGI (HUVEC): 9.33 µM; GI50 at 48 h [3]: 5.31 µM; GI50 (OVCAR-5): 37.3 µM; TGI (OVCAR-5): 67.8 µM; CC50 (OVCAR-5): 0.0977 µM
CCN1CCN(Cc2ccc(C(c3ccccc3)C34CC5CC(CC(C5)C3)C4)cc2)CC1 (stereo not given)	3.36	6.36	0.0094	5.9	24.3	0.0902	100	66.8	6.59	4.61	4.33	7.8	0.0685	2.26	5.92	0.00958	4.33	0.00935	6.84	7	GI50 (MIA PaCa-2): 8.24 µM; TGI (MIA PaCa-2): 43.7 µM; CC50 (MIA PaCa-2): 0.0886 µM; GI50 (DU-145): 5.73 µM; TGI (DU-145): 46.1 µM; CC50 (DU-145): 0.1 µM; TGI (PC-3): 7.9 µM; CC50 (PC-3): 0.0624 µM; LC50 (HUVEC): 9.54 µM; TGI (HUVEC): 5.34 µM; GI50 at 48 h [3]: 1.14 µM; GI50 (HL-60(TB)): 0.00433 µM; TGI (HL-60(TB)): 0.00775 µM; CC50 (HL-60(TB)): 0.1 µM; GI50 (OVCAR-5): 18.1 µM; TGI (OVCAR-5): 43.8 µM; CC50 (OVCAR-5): 0.07 µM
CN1CCN(Cc2ccc(C(c3ccccc3)C34CC5CC(CC(C5)C3)C4)cc2)CC1 (stereo not given)	3.5	6.3	0.0091	3.35	5.97	0.00859	100	10.4	5.12	4.44	3.62	6.55	0.00947	2.25	5.29	0.00833	4.83	0.00913	6.98	3.55	GI50 (MIA PaCa-2): 3.61 µM; TGI (MIA PaCa-2): 6.34 µM; CC50 (MIA PaCa-2): 0.00906 µM; IC50 [4]: 0.0052 µM; GI50 (DU-145): 3.01 µM; TGI (DU-145): 6.41 µM; CC50 (DU-145): 0.00908 µM; TGI (PC-3): 6.25 µM; CC50 (PC-3): 0.0685 µM; LC50 (HUVEC): 100 µM; TGI (HUVEC): 7.3 µM; GI50 at 48 h [3]: 4.12 µM; GI50 (HL-60(TB)): 0.00463 µM; TGI (HL-60(TB)): 0.00914 µM; CC50 (HL-60(TB)): 0.1 µM; GI50 (OVCAR-5): 5.31 µM; TGI (OVCAR-5): 19.7 µM; CC50 (OVCAR-5): 0.0577 µM; IC50 [5]: 0.11 µM
CCN1CCN(CCc2ccc(C(c3ccccc3)C34CC5CC(CC(C5)C3)C4)cc2)CC1 (stereo not given)	5.64	17.2	0.1	4.14	7.66	0.1	100	83.6	7.31	2.93	3.54	6.19	0.00847	3.9	8.5	0.0971	8.35	0.0898	45.2	4.83	GI50 (MIA PaCa-2): 20.9 µM; TGI (MIA PaCa-2): 49.2 µM; CC50 (MIA PaCa-2): 0.0775 µM; GI50 (IGROV-1): 4.49 µM; TGI (IGROV-1): 9.83 µM; CC50 (IGROV-1): 0.0968 µM; TGI (PC-3): 9.53 µM; CC50 (PC-3): 0.0867 µM; LC50 (HUVEC): 9.62 µM; TGI (HUVEC): 7.36 µM; GI50 at 48 h [3]: 5.1 µM; GI50 (OVCAR-5): 28.1 µM; TGI (OVCAR-5): 53.8 µM; CC50 (OVCAR-5): 0.0685 µM
CCN1CCN(CCCc2ccc(C(c3ccccc3)C34CC5CC(CC(C5)C3)C4)cc2)CC1 (stereo not given)	4.09	7.64	0.0473	3.41	6.01	0.00861	100	36.6	5.04	8.69	4.29	6.69	0.00909	3.05	5.87	0.00861	5.3	0.1	10.6	4.79	GI50 (DU-145): 5.33 µM; TGI (DU-145): 8.5 µM; CC50 (DU-145): 0.0117 µM; TGI (PC-3): 7.84 µM; CC50 (PC-3): 0.0109 µM; LC50 (HUVEC): 9.4 µM; TGI (HUVEC): 6.73 µM; GI50 at 48 h [3]: 4.07 µM; GI50 (HCT-116): 3.29 µM; TGI (HCT-116): 5.9 µM; CC50 (HCT-116; read-out: LC50 (the source's name)): 0.00852 µM
